Reference: article PMC7181320 (ACS Central Science, 2020)
Entries after “also recorded” stand apart in the source; their conditions may differ. Like-named read-outs stand apart in the source and are kept apart here.

What was measured:
[1] = molecular target: T1, W173A N-His6-FhuD2 (Staphylococcus aureus, UniProt Q7BGA5, W197A); assay: Intrinsic Trp fluorescence quenching binding assay, FhuD2 mutant W173A; set-up: species or system S. aureus; conditions: FhuD2 variant W173A
T1 sequence (Q7BGA5 25-302 W197A): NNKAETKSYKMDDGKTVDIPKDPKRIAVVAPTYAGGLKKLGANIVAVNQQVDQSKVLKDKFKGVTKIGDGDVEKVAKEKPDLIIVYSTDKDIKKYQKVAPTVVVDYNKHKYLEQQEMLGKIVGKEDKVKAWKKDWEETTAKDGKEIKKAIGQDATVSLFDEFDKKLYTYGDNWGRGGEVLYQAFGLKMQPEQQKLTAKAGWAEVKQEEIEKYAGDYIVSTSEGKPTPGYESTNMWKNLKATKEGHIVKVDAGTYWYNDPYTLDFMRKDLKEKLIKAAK

[2] = molecular target: T2, Y169F N-His6-FhuD2 (Staphylococcus aureus, UniProt Q7BGA5, Y193F); assay: Intrinsic Trp fluorescence quenching binding assay, FhuD2 mutant Y169F; set-up: species or system S. aureus; conditions: FhuD2 variant Y169F
T2 sequence (Q7BGA5 25-302 Y193F): T1 sequence (Q7BGA5 25-302 W197A)

[3] = molecular target: T3, Y254F N-His6-FhuD2 (Staphylococcus aureus, UniProt Q7BGA5, Y278F); assay: Intrinsic Trp fluorescence quenching binding assay, FhuD2 mutant Y254F; set-up: species or system S. aureus; conditions: FhuD2 variant Y254F
T3 sequence (Q7BGA5 25-302 Y278F): T1 sequence (Q7BGA5 25-302 W197A)

[4] = molecular target: Y106F N-His6-FhuD2 (Staphylococcus aureus, UniProt Q7BGA5, Y130F); assay: Intrinsic Trp fluorescence quenching binding assay, FhuD2 mutant Y106F; set-up: species or system S. aureus; conditions: FhuD2 variant Y106F
[5] = molecular target: N-His6-FhuD2 (Staphylococcus aureus, UniProt Q7BGA5); assay: Intrinsic Trp fluorescence quenching binding assay, wild-type N-His6-FhuD2; set-up: species or system S. aureus
Method in brief: (§1)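 Purified SBP constructs, truncated with an N-terminal His6 tag replacing the signal peptide. Binding of the fluorescent desferrioxamine probe, in metal-free and ferric forms, was read as quenching of the protein's intrinsic Trp fluorescence.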

[6] = molecular target: T4, Y167F N-His6-FhuD2 (Staphylococcus aureus, UniProt Q7BGA5, Y191F); assay: Intrinsic Trp fluorescence quenching binding assay, FhuD2 mutant Y167F; set-up: species or system S. aureus; conditions: FhuD2 variant Y167F
T4 sequence (Q7BGA5 25-302 Y191F): T1 sequence (Q7BGA5 25-302 W197A)

[7] = molecular target: Y256F N-His6-FhuD2 (Staphylococcus aureus, UniProt Q7BGA5, Y280F); assay: Intrinsic Trp fluorescence quenching binding assay, FhuD2 mutant Y256F; set-up: species or system S. aureus
[8] = molecular target: N-His6-YxeB (Bacillus subtilis, UniProt P54941); assay: Intrinsic Trp fluorescence quenching binding assay, wild-type N-His6-YxeB; set-up: species or system B. subtilis
Chain of N-His6-YxeB (P54941 21-321): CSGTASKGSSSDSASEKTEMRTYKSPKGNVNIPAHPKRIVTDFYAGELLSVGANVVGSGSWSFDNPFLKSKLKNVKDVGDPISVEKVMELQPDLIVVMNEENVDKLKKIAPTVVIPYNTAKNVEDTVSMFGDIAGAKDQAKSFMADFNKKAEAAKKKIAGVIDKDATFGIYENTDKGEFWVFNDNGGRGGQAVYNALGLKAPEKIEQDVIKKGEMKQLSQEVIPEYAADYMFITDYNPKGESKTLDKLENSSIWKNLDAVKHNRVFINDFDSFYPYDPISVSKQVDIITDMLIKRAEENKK
Method in brief: as §1

[9] = molecular target: T5, R175A N-His6-FhuD2 (Staphylococcus aureus, UniProt Q7BGA5, R199A); assay: Intrinsic Trp fluorescence quenching binding assay, FhuD2 mutant R175A; set-up: species or system S. aureus; conditions: FhuD2 variant R175A
T5 sequence (Q7BGA5 25-302 R199A): T1 sequence (Q7BGA5 25-302 W197A)

[10] = molecular target: T6, W255A N-His6-FhuD2 (Staphylococcus aureus, UniProt Q7BGA5, W279A); assay: Intrinsic Trp fluorescence quenching binding assay, FhuD2 mutant W255A; set-up: species or system S. aureus; conditions: FhuD2 variant W255A
T6 sequence (Q7BGA5 25-302 W279A): T1 sequence (Q7BGA5 25-302 W197A)

[11] = Apparent KFe measurement by EDTA competition assay; type: physicochemical; conditions: 1.2 equiv EDTA, HEPES buffer pH 7.4
Method in brief: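 Ferric siderophore (ferrioxamine B or E) treated with 1.2 equiv EDTA, with or without stoichiometric FhuD2. Remaining ferric siderophore is followed continuously by absorbance at 427 nm and expressed as relative percentage remaining. Apparent log KFe is calculated from the decay plots. At least two independent trials are run, with standard deviations reported.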

[12] = molecular target: Y169F (Staphylococcus aureus, UniProt Q7BGA5, Y193F); assay: Intrinsic Trp fluorescence quenching; type: binding; conditions: read-out: app Kd; SD, n = 2
[13] = molecular target: Y256F (Staphylococcus aureus, UniProt Q7BGA5, Y280F); assay: Intrinsic Trp fluorescence quenching; type: binding; conditions: read-out: app Kd; SD, n = 2
[14] = molecular target: Y254F (Staphylococcus aureus, UniProt Q7BGA5, Y278F); assay: Intrinsic Trp fluorescence quenching; type: binding; conditions: read-out: app Kd; SD, n = 2
[15] = tested on: SBPs (FhuD2 or YxeB); type: biochemical, S. aureus and B. subtilis; conditions: SBP-catalyzed exchange, FhuD2 and YxeB
Method in brief: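 Truncated SBPs (FhuD2 or YxeB), each expressed with an N-terminal His6 tag in place of the signal peptide, at 100 nM with 4 μM ferric donor (FOB, FOE or human holo-transferrin). Started by adding 2 μM DFO-NBD probe, then fluorescence followed continuously (ex 475 nm; em 565 nm). Percent change in relative emission taken at 15 min against a matching no-SBP reaction.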

[16] = molecular target: R175A (Staphylococcus aureus, UniProt Q7BGA5, R199A); assay: Intrinsic Trp fluorescence quenching; type: binding; conditions: read-out: app Kd; SD, n = 2
[17] = molecular target: Y106F (Staphylococcus aureus, UniProt Q7BGA5, Y130F); assay: Intrinsic Trp fluorescence quenching; type: binding; conditions: read-out: app Kd; SD, n = 2
[18] = molecular target: T7, FhuD2 (Staphylococcus aureus, UniProt Q7BGA5); assay: Intrinsic Trp fluorescence quenching; type: binding; conditions: read-out: app Kd; SD, n = 2; cited from earlier work
[19] = molecular target: W173A (Staphylococcus aureus, UniProt Q7BGA5, W197A); assay: Intrinsic Trp fluorescence quenching; type: binding; conditions: read-out: app Kd; SD, n = 2
[20] = molecular target: W255A (Staphylococcus aureus, UniProt Q7BGA5, W279A); assay: Intrinsic Trp fluorescence quenching; type: binding; conditions: read-out: app Kd; SD, n = 2
[21] = molecular target: T7, FhuD2; assay: Intrinsic Trp fluorescence quenching; type: binding; conditions: read-out: app Kd; SD, n = 2
[22] = tested on: FhuD2; assay: FhuD2-catalyzed iron exchange from holo-Tf to DFO-NBD with additives; type: biochemical, S. aureus; conditions: 25 mM additive, 4 μM holo-Tf, 2 μM DFO-NBD
Method in brief: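 FhuD2 is a truncated S. aureus construct with the N-terminal signal peptide replaced by an N-terminal His6 tag, used at 100 nM with holo-transferrin as iron donor. The reaction is started by adding the DFO-NBD probe, and fluorescence (ex 475 nm, em 560 nm) is monitored continuously. Quenching is expressed as percentage change relative to a control containing DFO-NBD and FhuD2 without iron donor.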

[23] = molecular target: FhuD2 Y256F (S. aureus); assay: other fluorescence titration
[24] = 25 °C; cited from earlier work

Chain of human holo-transferrin (P02787 20-698): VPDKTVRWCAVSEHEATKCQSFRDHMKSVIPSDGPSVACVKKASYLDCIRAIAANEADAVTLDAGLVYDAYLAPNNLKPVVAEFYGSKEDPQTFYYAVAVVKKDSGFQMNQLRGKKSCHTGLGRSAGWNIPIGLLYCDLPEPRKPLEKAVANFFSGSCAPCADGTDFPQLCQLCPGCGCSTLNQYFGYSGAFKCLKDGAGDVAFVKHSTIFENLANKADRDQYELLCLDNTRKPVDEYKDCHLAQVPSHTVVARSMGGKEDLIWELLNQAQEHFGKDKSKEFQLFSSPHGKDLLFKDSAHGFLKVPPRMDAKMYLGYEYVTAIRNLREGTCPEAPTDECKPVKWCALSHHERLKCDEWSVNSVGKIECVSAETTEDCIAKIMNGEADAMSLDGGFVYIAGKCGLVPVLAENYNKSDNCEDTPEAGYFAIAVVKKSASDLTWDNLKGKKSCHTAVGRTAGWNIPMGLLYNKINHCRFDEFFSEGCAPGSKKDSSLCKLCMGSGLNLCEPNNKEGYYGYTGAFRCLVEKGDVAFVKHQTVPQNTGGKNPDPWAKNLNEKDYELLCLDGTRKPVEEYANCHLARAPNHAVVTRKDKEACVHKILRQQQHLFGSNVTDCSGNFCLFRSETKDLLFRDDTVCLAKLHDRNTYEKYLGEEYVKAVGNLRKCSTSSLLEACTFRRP

## CC(=O)N(O)CCCCCNC(=O)CCC(=O)N(O)CCCCCNC(=O)CCC(=O)N(O)CCCCCN [DFOB, desferrioxamine B]
[1]; app Kd
  Kd: 100 ± 50 nM
[2]; app Kd
  Kd: 70 ± 10 nM
[3]; app Kd
  Kd: 50 ± 10 nM
[4]; app Kd
  Kd: 80 ± 20 nM
[5]
  Kd: 90 ± 10 nM
[6]; app Kd
  Kd: 60 ± 9 nM
[7]
  Kd: 80 ± 30 nM
[8]
  Kd: 30 ± 20 nM
[9]; app Kd
  Kd: 40 ± 9 nM
[10]; app Kd
  Kd: 60 ± 20 nM

## CC(=O)N([O-])CCCCCNC(=O)CCC(=O)N([O-])CCCCCNC(=O)CCC(=O)N([O-])CCCCCNc1ccc([N+](=O)[O-])c2nonc12.[Fe+3] [FO-NBD, ferrioxamine B-2-(4-nitro-2,1,3-benzoxadiazol-7-yl) conjugate]
[11]; no FhuD2
  apparent log KFe: 30.8 ± 0.3
[5]; wild-type N-His6-FhuD2 100 nM, TBS buffer pH 7.4, one site binding model
  app Kd: nanomolar affinity
[8]; wild-type N-His6-YxeB 100 nM, TBS buffer pH 7.4, one site binding model
  app Kd: nanomolar affinity

## CC(=O)N([O-])CCCCCNC(=O)CCC(=O)N([O-])CCCCCNC(=O)CCC(=O)N([O-])CCCCCN.[Fe+3] [FOB, ferrioxamine B]
[1]; read-out: app Kd
  Kd: 60 ± 8 nM
[2]; read-out: app Kd
  Kd: 40 ± 9 nM
[11]; 1:1 stoichiometric complex with FhuD2
  apparent log KFe: 28.5 ± 0.1
[11]; no FhuD2
  apparent log KFe: 30.3 ± 0.4
[3]; read-out: app Kd
  Kd: 10 ± 2 nM
[12]
  Kd: 40 ± 9 nM
[4]; read-out: app Kd
  Kd: 40 ± 8 nM
[6]; read-out: app Kd
  Kd: 40 ± 6 nM
[7]; read-out: app Kd, FhuD2 variant Y256F
  Kd: 60 ± 10 nM
[13]
  Kd: 60 ± 10 nM
[14]
  Kd: 10 ± 2 nM
[15]
  ability to serve as ferric iron donor to DFO-NBD: serve as a donor of ferric iron; also recorded: serve as iron donor substrates
[16]
  Kd: 30 ± 9 nM
[10]; read-out: app Kd
  Kd: 60 ± 50 nM
[17]
  Kd: 40 ± 8 nM
[18]
  Kd: 30 ± 6 nM

## O=C1CCC(=O)N(O)CCCCCNC(=O)CCC(=O)N(O)CCCCCNC(=O)CCC(=O)N(O)CCCCCN1.[Fe+3] [FOE, ferrioxamine E]
[19]
  Kd: 90 ± 30 nM
[12]
  Kd: 20 ± 2 nM
[20]
  Kd: 30 ± 9 nM
[13]
  Kd: 40 ± 20 nM
[17]
  Kd: 80 ± 10 nM
[21]
  Kd: 50 ± 6 nM

## O=C([O-])O.[Na+] [NaHCO3]
[22]
  effect on FhuD2-catalyzed exchange of iron from holo-Tf to DFO-NBD: no apparent effect

## human holo-transferrin (from UniProt P02787 20-698) (natural protein)
[23]
  Kd: 70 nM

## transferrin: human ferric holo-transferrin, host iron source and iron donor substrate
[1]; read-out: app Kd
  Kd: 140 ± 30 nM
[2]; read-out: app Kd
  Kd: 110 ± 20 nM
[3]; read-out: app Kd
  Kd: 90 ± 20 nM
[6]; read-out: app Kd
  Kd: 80 ± 20 nM
[24]
  log KFe: ≈ 22
[9]; read-out: app Kd
  Kd: 110 ± 30 nM
[10]; read-out: app Kd
  Kd: 110 ± 80 nM
